Data taken from ChEMBL document CHEMBL4811311, “Ferulic acid amide derivatives with varying inhibition of amyloid-β oligomerization and fibrillization” (Bioorg Med Chem, 2021).

Experiments:
[1] = target: T1, Amyloid-beta precursor protein (Homo sapiens, UniProt P05067); assay: Inhibition of human biotinylated amyloid beta (1 to 42) oligomerization assessed as decrease in oligomer abundance measured after 1 hr by ELISA
[2] = target: T1, Amyloid-beta precursor protein; assay: Inhibition of human amyloid beta (1 to 40) fibrillization at 100 uM measured every 15 mins for 100 hrs by Thioflavin-T fluorescence assay relative to control
Summary of the method: (§1)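 Aβ40 monomerized in HFIP (1 mg/mL), dried under argon, diluted to 20 μM final in 20 mM Tris, 8 μM ThT, 0.3 M NaCl, pH 7.4. Compounds added in DMSO, triplicate; DMSO-only control taken as 100% aggregation. ThT fluorescence (ex 450/em 482 nm) read every 15 min for ~100 h; percent inhibition versus control, averaged over three independent samples.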

[3] = target: T1, Amyloid-beta precursor protein; assay: Inhibition of human amyloid beta (1 to 40) fibrillization at 20 uM measured every 15 mins for 100 hrs by Thioflavin-T fluorescence assay relative to control; summary of the method: as §1

T1 sequence (P05067 whole entry): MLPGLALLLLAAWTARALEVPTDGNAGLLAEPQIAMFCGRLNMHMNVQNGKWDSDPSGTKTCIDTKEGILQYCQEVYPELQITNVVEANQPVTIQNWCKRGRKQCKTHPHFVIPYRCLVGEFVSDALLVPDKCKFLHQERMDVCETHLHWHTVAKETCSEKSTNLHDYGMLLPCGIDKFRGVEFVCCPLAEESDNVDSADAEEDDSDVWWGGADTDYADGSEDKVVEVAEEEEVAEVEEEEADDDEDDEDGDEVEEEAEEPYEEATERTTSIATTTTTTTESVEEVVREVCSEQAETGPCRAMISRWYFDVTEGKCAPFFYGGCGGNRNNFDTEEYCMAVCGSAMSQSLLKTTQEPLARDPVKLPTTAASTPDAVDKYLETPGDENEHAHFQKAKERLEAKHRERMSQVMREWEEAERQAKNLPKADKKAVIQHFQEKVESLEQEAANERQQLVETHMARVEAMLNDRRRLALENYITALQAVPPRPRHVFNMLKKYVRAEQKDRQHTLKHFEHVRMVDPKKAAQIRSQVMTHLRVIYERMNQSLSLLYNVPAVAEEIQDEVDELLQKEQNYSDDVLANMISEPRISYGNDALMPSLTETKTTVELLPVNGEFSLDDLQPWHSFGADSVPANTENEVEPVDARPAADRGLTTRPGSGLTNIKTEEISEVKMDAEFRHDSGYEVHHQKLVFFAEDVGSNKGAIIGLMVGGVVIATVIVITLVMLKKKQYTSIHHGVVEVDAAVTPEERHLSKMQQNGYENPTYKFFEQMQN

SMILES | IC50 ([1]; read-out: IC50) [µM] | inhibition [2] [%] | inhibition [3] [%] | IC50 [1]
COc1cc(/C=C/CN2CCCCC2)ccc1OCc1ccccc1 | 10.6 | 22.3 | 0.29 | 
COc1cc(/C=C/C(=O)NCc2ccccc2)ccc1OCc1ccccc1 |  |  |  | Not Active
CCCN(CCC)C(=O)/C=C/c1ccc(O)c(OC)c1 | 98.8 |  |  | 
COc1cc(/C=C/C(=O)N2CC(F)(F)C2)ccc1OCc1ccccc1 | 107 |  |  | 
COc1ccc(CNC(=O)C2CN(C(=O)/C=C/c3ccc(OCc4ccccc4)c(OC)c3)C2)cc1 | 4.78 |  |  | 
COc1cc(/C=C/C(=O)N2CCCC2)ccc1OCc1ccccc1 | 65.1 |  |  | 
COc1cc(/C=C/C(=O)N2CCN(c3ccccc3)CC2)ccc1OCc1ccccc1 |  |  |  | Not Active
CCN(CC)C(=O)C1CN(C(=O)/C=C/c2ccc(OCc3ccccc3)c(OC)c2)C1 | 12.8 |  |  | 
CCCN(CCC)C(=O)/C=C/c1ccc(OCc2cc(F)cc(F)c2)c(OC)c1 |  |  |  | Not Active
COc1cc(/C=C/C(O)C(F)(F)F)ccc1OCc1ccccc1 (stereo not given) |  | 44.1 | 0 | Not Active
CCCN(CCC)C(=O)/C=C/c1ccc(OCc2cc(OC)cc(OC)c2)c(OC)c1 |  |  |  | Not Active
CCN(CC)C(=O)/C=C/c1ccc(O)c(O)c1 | 119 | 91.9 | 73.1 | 
COc1cc(/C=C/C(=O)N2CCC[C@@H]2C(=O)NCc2ccccc2)ccc1OCc1ccccc1 | 17.8 |  |  | 
COc1cc(-c2cncn2Cc2ccccc2)ccc1OCc1ccccc1 |  | 27.5 | 2.21 | Not Active
COc1cc(/C=C/C(=O)N2CC(C(=O)NCc3ccc(F)cc3)C2)ccc1OCc1ccccc1 | 3.65 |  |  | 
COc1cc(/C=C/C(=O)NCCC(=O)NCc2ccccc2)ccc1OCc1ccccc1 | 81.6 |  |  | 
COc1cc(/C=C/C(=O)N2CC(C(=O)NCc3ccco3)C2)ccc1OCc1ccccc1 | 3.61 |  |  | 
COc1ccc(CNC(=O)[C@@H]2CCCN2C(=O)/C=C/c2ccc(OCc3ccccc3)c(OC)c2)cc1 | 19.2 |  |  | 
COc1cc(/C=C/C(=O)N2CC(C(=O)N3CCOCC3)C2)ccc1OCc1ccccc1 | 35.7 |  |  | 
COc1cc(/C=C/C(=O)N2CCC[C@H]2C(=O)NCCOc2ccccc2)ccc1OCc1ccccc1 | 8.59 |  |  | 
CCCN(CCC)C(=O)/C=C/c1ccc(OCc2ccccc2)c(OC)c1 | 12.4 | 17 | 9.35 | 
CCN(CC)C(=O)/C=C/c1ccc(OCc2ccccc2)c(OC)c1 | 39.3 | 0 |  | 
COc1cc(/C=C/C(=O)N(C)OC)ccc1OCc1ccccc1 | 79.9 |  |  | 
COc1cc(/C=C/C(=O)N2CC(C(=O)NCCOc3ccccc3)C2)ccc1OCc1ccccc1 | 1.8 | 20.6 | 5.5 | 
COc1cc(/C=C/C(=O)NCCOc2ccccc2)ccc1OCc1ccccc1 |  |  |  | Not Active
COc1cc(/C=C/C(=O)NCCC(=O)N2CCCCC2)ccc1OCc1ccccc1 | 8.17 |  |  | 
COc1cc(/C=C/C(=O)N2CC(C(=O)NCc3ccccc3)C2)ccc1OCc1ccccc1 | 3.13 | 48.2 | 14.8 | 

SMILES | IC50 ([1]; read-out: IC50) [µM] | inhibition [2] [%] | inhibition [3] [%] | IC50 [1]
CCN(CC)C(=O)/C=C/c1ccc(OS(=O)(=O)c2ccc(C)cc2)c(OC)c1 | 10.6 | 3.62 | 1.95 | 
COc1cc(/C=C/c2cnco2)ccc1OCc1ccccc1 |  |  |  | Not Active
CCN(CC)C(=O)/C=C/c1ccc(OCc2cccnc2)c(OC)c1 |  |  |  | Not Active
COc1cc(/C=C/C(=O)Nc2nnn[nH]2)ccc1OCc1ccccc1 | 98.5 | 0 |  | 
COc1cc(/C=C/C(=O)N(C)C)ccc1OCc1ccccc1 | 24.6 | 0 |  | 
COc1cc(/C=C/C(=O)N2CCOCC2)ccc1OCc1ccccc1 | 78.1 |  |  | 
COc1ccc(CNC(=O)CCNC(=O)/C=C/c2ccc(OCc3ccccc3)c(OC)c2)cc1 | 54.2 |  |  | 
COc1cc([C@H]2C[C@@H]2C(=O)N(C)C)ccc1OCc1ccccc1 | 45.8 | 8.81 |  | 
CCN(CC)C(=O)/C=C/c1ccc(OCc2cscn2)c(OC)c1 |  |  |  | Not Active
CCN(CC)C(=S)/C=C/c1ccc(OCc2ccccc2)c(OC)c1 |  |  |  | Not Active
COc1cc(/C=C/C(=O)O)ccc1O [FERULATE] | 226 | 36.8 | 9.75 | 
COc1cc(/C=C/C(=O)NCc2ccco2)ccc1OCc1ccccc1 |  |  |  | Not Active
CCCN(CCC)C(=O)/C=C/c1ccc(OC)c(OC)c1 | 45.3 |  |  | 
COc1cc([C@H]2C[C@@H]2C(=O)N2CCCCC2)ccc1OCc1ccccc1 | 18.7 | 13.3 | 0 | 
COc1cc(/C=C/C(=O)N2CCC[C@H]2C(=O)N2CCCCC2)ccc1OCc1ccccc1 | 17.1 |  |  | 
COc1cc(/C=C/c2nnn[nH]2)ccc1OCc1ccccc1 |  | 9.56 |  | Not Active
COc1cc(/C=C/C(=O)N2CCC[C@H]2C(=O)NCc2ccccc2)ccc1OCc1ccccc1 | 18.7 |  |  | 
COc1cc(/C=C/C(=O)N2CCCCC2)ccc1OCc1ccccc1 | 27.9 | 13.4 | 7.28 | 
COc1cc(-c2cncn2CCC(=O)NCCc2ccccc2)ccc1OCc1ccccc1 | 9.91 | 0 |  | 
CCN(CC)C(=O)/C=C/c1ccc(O)c(OC)c1 | 205 |  |  | 
CCN(CC)C(=O)CCc1ccc(OCc2ccccc2)c(OC)c1 | 34.9 | 6.49 |  | 
COc1cc(/C=C/C(=O)NCCC(=O)NCCOc2ccccc2)ccc1OCc1ccccc1 | 17.9 |  |  | 
COc1cc(-c2cncn2CCC(=O)NCCOc2ccccc2)ccc1OCc1ccccc1 | 7.76 | 13.8 | 5.98 | 
COc1cc(/C=C/C(=O)N2CC(C(=O)N3CC(F)(F)C3)C2)ccc1OCc1ccccc1 | 21.8 |  |  | 
COc1cc(/C=C/C(=O)N2CC(C(=O)N3CCCCC3)C2)ccc1OCc1ccccc1 | 10.6 |  |  | 
CCCN(CCC)C(=O)/C=C/c1ccc(OCCCOc2ccccc2)c(OC)c1 |  |  |  | Not Active
COc1cc(/C=C/C(=O)N2CCC[C@@H]2C(=O)NCCOc2ccccc2)ccc1OCc1ccccc1 | 16.8 |  |  | 
